Most compounds without a hit are left out; they make up all but 2% or so of the library.
Neddylation inh: inhibitors of cullin neddylation, primary screen, biochemical, TR-FRET, uHTS, NAE and Ubc12; calls only at 25 µM; hit rate 0.58% among 360,000; AID 651699, 2012; in the data active means inhibition above about 36%
Rev-erbA mod: modulators of Rev-erb alpha DNA binding, primary screen, biochemical, FITC-DNA, fluorescence polarization, uHTS; Nuclear receptor subfamily 1 group D member 1 (Homo sapiens), P20393; Rev-erbα–FITC-DNA binding, 90 min; activity, % at 10 µM; hit rate 0.79% among 370,000;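 active means activity above about 14%, limit read from the data; passing the limit was not always enough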;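 further: 0% = DMSO wells with 35 nM protein and 100% = DMSO wells with 750 nM protein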
NR2E3 ag-1: NR2E3 agonists in two-hybrid cells, primary screen, cell-based, luminescence, CHO-S, Gal4-NCOR/VP16-NR2E3; inhibition of corepressor binding, % at 3.98 µM; luciferase; Photoreceptor-specific nuclear receptor (Homo sapiens), Q9Y5X4; hit rate 0.35% among 360,000;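 active means inhibition above the mean of all tested compounds plus 3 SD, cut at about 70% in these data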;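 further: 0% = DMSO with NR2E3 transfected cells and 100% = cells lacking NR2E3 construct; higher means lower luciferase signal from less NR2E3 corepressor binding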
Target sequence (Q9Y5X4 whole entry, looked up, the tested form may be a part): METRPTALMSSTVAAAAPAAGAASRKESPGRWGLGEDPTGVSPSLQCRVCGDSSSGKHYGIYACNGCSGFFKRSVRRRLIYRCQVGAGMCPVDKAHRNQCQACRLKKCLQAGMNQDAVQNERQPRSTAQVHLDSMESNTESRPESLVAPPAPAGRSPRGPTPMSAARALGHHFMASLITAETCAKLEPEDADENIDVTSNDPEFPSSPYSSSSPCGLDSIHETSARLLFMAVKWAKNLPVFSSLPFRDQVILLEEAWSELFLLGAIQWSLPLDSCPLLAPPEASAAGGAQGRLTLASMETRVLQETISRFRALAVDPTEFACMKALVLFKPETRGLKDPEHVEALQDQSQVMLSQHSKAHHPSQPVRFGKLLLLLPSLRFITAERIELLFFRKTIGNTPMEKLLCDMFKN
NR2E3 ag-2: inhibitors of NR2E3-RetCOR corepressor binding, primary screen, NR2E3 agonist project, biochemical, TR-FRET, GST-NR2E3, biotin-RetCOR; Photoreceptor-specific nuclear receptor (Homo sapiens), Q9Y5X4; hit rate 0.12% among 320,000; AID 2300, 2010; 1536-well; inhibition of corepressor binding, % at 4.78 µM;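 active means percent inhibition above the cutoff of mean plus 3 SD of all tested compounds, set per screening campaign, cut at about 20% in these data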;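 further: 0% = DMSO wells and 100% = biotin wells as full block of FRET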
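Material: NR2E3–RetCOR corepressor complex | Quantity: 1.35 nM GST-tagged NR2E3 final | Schedule: 5 h at 4 °C | Replication: Singlicate compound wells | Reagent: RetCOR corepressor, biotinylated, 7 nM | Controls: Biotin wells as high control, 0.6% DMSO wells as low control | Signal: TR-FRET, Eu(K)-anti-GST donor, streptavidin-D2 acceptor, ex 340, em 617/671 nm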
PG9 Ab binder: binders of HIV-1 gp120 antibody PG9, primary screen, biochemical, TR-FRET. AID 624416, 2012. hit rate 0.43% among 360,000. inhibition, % at 6.7 µM. TR-FRET gp120-PG9 antibody binding. HIV-1 gp120 / PG9 antibody interaction; in the data active means inhibition above about 8.5%
Rev-erbA confirm: modulators of Rev-erb alpha DNA binding, confirmation, biochemical, FITC-DNA, fluorescence polarization, single point. activation, % at 25 µM. 90 min. hit rate 61% among 3,000. AID 1259319, 2017. shares compounds with Rev-erbA mod;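 active means activation at or above a set limit, or at least 3 SD above the negative control mean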;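 further: 0% = 35 nM protein with DMSO and 100% = 750 nM protein high control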
RORg DNA counter: modulation of RORgamma DNA binding, dose response, counter-screen for Rev-erb alpha modulator project, biochemical, fluorescence polarization, FITC-DNA; shares compounds with Rev-erbA mod; purified RORgamma protein-FITC-DNA binding; IC50, µM; hit rate 8% among 910;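 active means Compounds whose fitted half-maximal concentration for disrupting protein-DNA binding is below 10 micromolar; the record names Rev-erb in its text, so the target is in doubt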
* hit, by the source's call; i = inactive; · = no result given.

SMILES	Neddylation inh	Rev-erbA mod	NR2E3 ag-1	NR2E3 ag-2	PG9 Ab binder	Rev-erbA confirm	others
O=C(COC(=O)c1ccc(Sc2ncn[nH]2)c([N+](=O)[O-])c1)Nc1ccc(Cl)c(Cl)c1	·	-6	·	·	·	·
CCn1c2ccccc2n2c(=O)c(=O)n(CC(=O)Nc3ccc(C(C)C)cc3)nc12	i	31*	8	-3	-1	4
O=C1C=C(N2CCOCC2)c2cccc3cccc1c23	i	-6	6	·	-5	·
CCCCN(CCCC)c1nc2ccccc2nc1C(C#N)C(=O)NCCCOC (stereo not given)	i	69*	-9	3	1	11
CCCn1c(N)c(C(=O)CSc2nc3ncc(Cl)cc3[nH]2)c(=O)n(C)c1=O	i	66*	-13	4	3	17*
Cc1cc2c(=O)oc(-c3ccc(Br)cc3)nc2s1	i	31*	-21	0	0	7
O=S(=O)(c1ccc(Cl)nc1)N1CCC(Cc2ccccc2)CC1	i	0	33	·	0	·
CCOc1ccc(CNC(=O)Cn2c(=O)c3cccn3c3ccccc32)cc1	i	39*	5	2	1	24*
CCN(Cc1nc2cc(Cl)ccc2c(=O)[nH]1)C(=O)c1cc2c(s1)CCCCC2	i	54*	0	·	0	34*	RORg DNA counter=>40
O=c1[nH]c(=O)c2cc3ccccc3nc2[nH]1	·	-1	7	·	0	·
Cn1c(/C(C#N)=C(\O)c2ccc(Br)s2)nc2ccccc21	i	39*	-20	-4	-56	8
NC(=O)c1sc2nc3c(c(-c4ccco4)c2c1N)CCC3	i	-6	0	11	0	·
O=C1c2ccc(-c3ccc(F)cc3OCc3ccccc3)cc2S(=O)(=O)c2cccc(C(=O)N3CCN(c4ncc(Br)cn4)CC3)c21	i	75*	24	·	0	66*
CCOC(=O)c1c(NC(=S)Nc2ccc(OC)cc2)sc2c1CCCCC2	i	7	7	1	0	·
COCCNC(=O)C1(C)CCCN(C(=O)c2cc(C)on2)C1 (stereo not given)	i	-6	-5	·	1	·
CN(C)c1ccc(/C=C/c2nc3ccccc3c(=O)n2-c2ccc(C(=O)O)cc2)cc1	i	23*	-29	-1	0	24*
COc1ccc(NC(=S)N2CCC3CC2c2c(Cl)cccc23)c(OC)c1 (stereo not given)	i	-2	-17	·	-2	·
COc1ccc(NS(=O)(=O)c2cccc(C(=O)NN=Cc3ccc(O)c(OC)c3)c2)cc1	i	-20	2	·	-11	·
CC1=NN(c2ccccc2)C(=O)/C1=C\C=C1\N(C)c2ccccc2C1(C)C	i	49*	-14	-2	-3	54*	RORg DNA counter=>40
CC(=O)c1ccc(NC(=O)COC(=O)c2ccccc2N=Nc2ccc(N(C)C)cc2)cc1	i	20	-55	-1	-1	·
CN(Cc1ccccc1)Cc1nc2c(c(=O)n(C)c(=O)n2C)n1Cc1ccccc1Cl	i	31*	-10	0	1	50*
O=C1c2cccc3cccc(c23)C(=O)N1c1nccs1	i	-1	3	-3	-1	·
O=C(NN1C(=O)/C(=C\c2ccc(O)c([N+](=O)[O-])c2)SC1=S)c1ccccc1Cl	i	28*	-1	0	-1	15
O=C1C=C(c2n[nH]nc2-c2ccccc2)C[C@@H](c2ccc(F)cc2)C1	i	-5	-8	·	0	·

Source: PubChem (several laboratories)
